Active and inactive are the calls of the source. The calls are words filed in the database; no cut-off is given here.
Columns and labels:
[1] = system: Radical scavenging activity; assay: Antioxidant activity assessed as DPPH radical scavenging activity at 100 uM; assay type: functional
Procedure, shortened: (§1)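 DPPH radical bleaching, tested at 10, 50, 100 and 200 µM (printed as mM) following a published method, with resveratrol as reference.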

[2] = system: Radical scavenging activity; assay: Antioxidant activity assessed as DPPH radical scavenging activity at 10 uM; assay type: functional; procedure, shortened: as §1
[3] = system: Radical scavenging activity; assay: Antioxidant activity assessed as DPPH radical scavenging activity; assay type: functional; procedure, shortened: as §1
[4] = system: Radical scavenging activity; assay: Antioxidant activity assessed as DPPH radical scavenging activity at 200 uM; assay type: functional; procedure, shortened: as §1
[5] = system: Radical scavenging activity; assay: Antioxidant activity assessed as DPPH radical scavenging activity at 50 uM; assay type: functional; procedure, shortened: as §1
[6] = Neuroprotective activity in ICR mouse cortical neuron cells assessed as prevention of excitotoxic neuronal death after 24 hrs by LDH assay; assay type: functional; conditions: Cortical neurone, read-out: ED50 (the source's name)
Procedure, shortened: (§2)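 Primary cortical cultures from ICR mouse embryos at gestational day 15, plated on poly-D-lysine/laminin at 4.8 × 10⁵ cells/well in MEM with 5% FCS and mouse serum. Compound at 1–50 µM was co-applied with glutamate 50 µM for 24 h at 37 °C. LDH released into the medium was followed by NADH consumption with pyruvate, read at 340 nm. Mean ± SD of three observations.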

BV-2 [7] = assay: Antiinflammatory activity against mouse BV2 microglia cells assessed as inhibition of LPS-induced NO production after 24 hrs; assay type: functional; conditions: BV-2, 24 h, read-out: ED50 (the source's name)
Procedure, shortened: (§3)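 BV-2 murine microglia kept in DMEM with 10% FBS and penicillin/streptomycin (37 °C, 5% CO2). Cells were plated at 1 × 10⁵ cells/mL and stimulated with LPS 100 ng/mL, alone or with compound at 1, 10 or 50 µM, for 24 h at 37 °C. Nitrite in the medium was read by Griess reagent at 540 nm. Mean ± SD of three observations.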

Cortical neurone [8] = assay: Neuroprotective activity in ICR mouse cortical neuron cells assessed as prevention of glutamate-induced neurotoxicity at 10 to 50 uM after 24 hrs by LDH assay; assay type: functional; procedure, shortened: as §2
Cortical neurone [9] = assay: Neuroprotective activity in ICR mouse cortical neuron cells assessed as prevention of glutamate-induced neurotoxicity at 1 uM after 24 hrs by LDH assay; assay type: functional; procedure, shortened: as §2
BV-2 [10] = assay: Antiinflammatory activity against mouse BV2 microglia cells assessed as inhibition of LPS-induced NO production at 1 uM after 24 hrs; assay type: functional, cell-based; procedure, shortened: as §3
BV-2 [11] = assay: Antiinflammatory activity against mouse BV2 microglia cells assessed as inhibition of LPS-induced NO production at 10 to 50 uM after 24 hrs; assay type: functional, cell-based; procedure, shortened: as §3

Row | Compound | IC50 [3] | EC50 (BV-2 [7]) | Activity [1] | Activity [2] | Activity [4] | Activity [5] | EC50 [6] | Activity (Cortical neurone [8]) | Activity (Cortical neurone [9]) | Activity (BV-2 [10]) | Activity (BV-2 [11])
1 | O=C(CNC(=O)c1ccccc1)OCc1ccc(/C=C/c2ccc(O)c(O)c2)cc1 | > 200 µM |  | 33.2% | 21.2% | 46.9% | 28.1% |  |  | Active |  | 
2 | O=C(Nc1ccccc1)c1ccc(/C=C/c2ccc(O)c(O)c2)cc1 | > 200 µM |  | 27.1% | 10.2% | 59.8% | 17.6% |  |  |  |  | 
3 | Oc1ccc(/C=C/c2cc(O)cc(O)c2)cc1 [RESVERATROL] | > 200 µM |  | 28.4% | 9.45% | 33.8% | 8.44% |  |  |  |  | 
4 | O=C(NCC1CCCO1)c1ccc(/C=C/c2ccc(O)c(O)c2)cc1 (configuration not stated) | > 200 µM |  | 26.5% | 16.7% | 31.7% | 18% |  |  |  |  | 
5 | OC/C=C/c1ccc(/C=C/c2ccc(O)c(O)c2)cc1 | > 200 µM |  | 11.5% | 6.82% | 17.3% | 8.64% |  |  |  |  | 
6 | COC(=O)c1ccc(/C=C/c2ccc(O)c(O)c2)cc1 | > 200 µM |  | 16.5% | 2.31% | 29.3% | 8.95% |  |  |  |  | 
7 | O=C(NCCCN1CCCC1=O)c1ccc(/C=C/c2ccc(O)c(O)c2)cc1 | > 200 µM |  | 28.4% | 12.9% | 44% | 22.2% |  |  |  |  | 
8 | O=C(c1ccc(/C=C/c2ccc(O)c(O)c2)cc1)N1CCC(Cc2ccccc2)CC1 | > 200 µM | 1.12 µM | 17.4% | 4.75% | 25.8% | 10.1% |  | Active |  | Active | 
9 | O=C(c1ccc(/C=C/c2ccc(O)c(O)c2)cc1)N1CCOCC1 | > 200 µM |  | 19.1% | 5.7% | 29.4% | 10.2% |  |  |  |  | 

Continued, in another order:

Row | IC50 [3] | EC50 (BV-2 [7]) | Compound | Activity [1] | Activity [2] | Activity [4] | Activity [5] | EC50 [6] | Activity (Cortical neurone [8]) | Activity (Cortical neurone [9]) | Activity (BV-2 [10]) | Activity (BV-2 [11])
10 | 185 µM |  | O=C(c1ccccc1)N1CCN(C(=O)c2ccc(/C=C/c3ccc(O)c(O)c3)cc2)CC1 | 36.7% | 17.2% | 59.1% | 24.6% |  |  |  |  | 
11 | > 200 µM |  | COC(=O)/C=C/c1ccc(/C=C/c2ccc(O)c(O)c2)cc1 | 5.73% | 5.91% | 5.29% | 5.31% |  |  |  |  | 
12 | > 200 µM |  | CC1CCN(C(=O)c2ccc(/C=C/c3ccc(O)c(O)c3)cc2)CC1 | 31.5% | 15.1% | 48.6% | 21.3% |  |  |  |  | 
13 | > 200 µM | 1.51 µM | O=C/C=C/c1ccc(/C=C/c2ccc(O)c(O)c2)cc1 | 28.8% | 13.2% | 54.4% | 21.2% | 42.3 µM | Active | Active | Active | 
14 | 47.9 µM |  | CCCCCCCCCCNC(=O)c1ccc(/C=C/c2ccc(O)c(O)c2)cc1 | 75.2% | 18.5% | 79.1% | 42% |  |  |  |  | 
15 | 128 µM |  | O=C(NC1CCCCC1)c1ccc(/C=C/c2ccc(O)c(O)c2)cc1 | 40.2% | 17.2% | 68.7% | 22.5% |  |  |  |  | 
16 | 43.6 µM |  | O=C(NCc1ccccc1F)c1ccc(/C=C/c2ccc(O)c(O)c2)cc1 | 52.3% | 29.8% | 88% | 42.2% |  |  |  |  | 
17 | 98.1 µM | 1.95 µM | C=CCNC(=O)c1ccc(/C=C/c2ccc(O)c(O)c2)cc1 | 41.7% | 15% | 74.1% | 29% | 29.6 µM | Active |  |  | Active
18 | 69 µM | 0.82 µM | O=C(NCc1ccco1)c1ccc(/C=C/c2ccc(O)c(O)c2)cc1 | 48% | 21.9% | 79.2% | 35.1% | 58.3 µM | Active |  |  | Active
19 | 127 µM |  | CCOC(=O)c1cccc(NC(=O)c2ccc(/C=C/c3ccc(O)c(O)c3)cc2)c1 | 44.1% | 21.3% | 62.8% | 29.3% |  |  |  |  | 
20 | 141 µM |  | C=CCN1CCN(C(=O)c2ccc(/C=C/c3ccc(O)c(O)c3)cc2)CC1 | 40% | 24.8% | 62.4% | 31.2% |  |  |  |  | 

Reference: ChEMBL document CHEMBL1153600, “Synthesis of novel trans-stilbene derivatives and evaluation of their potent antioxidant and neuroprotective effects” (Eur J Med Chem, 2009)
